Laboratory results published in ChEMBL document CHEMBL1157718, “Characterization of non-lipid autotaxin inhibitors” (Bioorg Med Chem, 2010).
Active and inactive are the calls of the source.

Key:
[1] = biological target: T1, Glycerophosphocholine cholinephosphodiesterase ENPP6 (Homo sapiens) (UniProt Q6UWR7); test: Inhibition of NPP6 expressed in human HEK293 cells at 10 uM; format: cell-based
T1 sequence (whole entry): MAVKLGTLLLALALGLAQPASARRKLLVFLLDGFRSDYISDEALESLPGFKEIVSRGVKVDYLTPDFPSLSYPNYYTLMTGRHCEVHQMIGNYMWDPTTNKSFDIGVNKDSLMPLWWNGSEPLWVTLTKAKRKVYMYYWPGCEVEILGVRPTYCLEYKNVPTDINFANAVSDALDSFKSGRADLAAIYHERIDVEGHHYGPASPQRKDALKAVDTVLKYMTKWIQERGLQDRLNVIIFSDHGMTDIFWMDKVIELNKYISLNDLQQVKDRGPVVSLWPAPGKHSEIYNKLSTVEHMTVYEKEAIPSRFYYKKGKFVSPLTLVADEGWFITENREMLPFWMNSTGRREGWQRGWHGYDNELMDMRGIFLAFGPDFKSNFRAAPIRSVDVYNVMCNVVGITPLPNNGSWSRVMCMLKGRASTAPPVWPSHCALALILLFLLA
Method in brief: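 Enzyme was soluble NPP6 in unconcentrated serum-free conditioned medium from transiently transfected HEK293 cells (48 h), making up one-third of the assay volume. Substrate was pNPPC at […] in 100 mM Tris-HCl pH 9.0, 500 mM NaCl, 0.05% Triton X-100, with inhibitor at 10 µM. A405 was read every 2 min and reported at 1 h, blank-subtracted and normalized to vehicle. Mean ± SD of ≥3 wells.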

[2] = biological target: T2, Ectonucleotide pyrophosphatase/phosphodiesterase family member 7 (Homo sapiens) (UniProt Q6UWV6); test: Inhibition of NPP7 expressed in human HEK293 cells at 10 uM; format: cell-based
T2 sequence (whole entry): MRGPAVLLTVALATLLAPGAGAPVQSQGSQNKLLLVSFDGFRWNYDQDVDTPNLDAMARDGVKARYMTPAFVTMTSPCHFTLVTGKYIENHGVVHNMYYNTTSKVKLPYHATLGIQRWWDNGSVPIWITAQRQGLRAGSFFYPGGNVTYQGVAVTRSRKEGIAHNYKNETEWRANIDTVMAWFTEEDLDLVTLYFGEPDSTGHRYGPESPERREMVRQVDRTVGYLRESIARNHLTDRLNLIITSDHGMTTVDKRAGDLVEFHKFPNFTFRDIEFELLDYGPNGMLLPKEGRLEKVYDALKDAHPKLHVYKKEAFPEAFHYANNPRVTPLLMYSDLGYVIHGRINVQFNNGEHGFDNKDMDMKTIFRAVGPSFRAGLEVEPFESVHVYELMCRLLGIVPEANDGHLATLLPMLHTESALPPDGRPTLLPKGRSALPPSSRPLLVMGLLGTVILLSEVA
Method in brief: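 Enzyme was soluble NPP7 in concentrated (10 kDa cutoff) serum-free conditioned medium from transiently transfected HEK293 cells, making up one-third of the assay volume. Substrate was pNPPC at […] in 50 mM Tris-HCl pH 8.5, 150 mM NaCl, 10 mM taurocholic acid, no EDTA, with inhibitor at 10 µM. A405 was read every 2 min and reported at 1 h, normalized to vehicle after blank subtraction. Mean ± SD of ≥3 wells.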

Autotaxin [3] = biological target: T3, Autotaxin (Homo sapiens, UniProt Q13822)
Autotaxin [4] = biological target: T3, Autotaxin; remark: listed apart in the source
Autotaxin [5] = biological target: T3, Autotaxin; remark: listed apart in the source
Autotaxin [6] = biological target: T3, Autotaxin; remark: listed apart in the source
Autotaxin [7] = biological target: T3, Autotaxin; test: Noncompetitive inhibition of autotaxin-mediated pNP-TMP hydrolysis by Michaelis-Menten analysis for enzyme-substrate complex
Method in brief: (§1)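 ATX from ~10-fold concentrated serum-free conditioned medium of MDA-MB-435 cells, used without further manipulation. […] Absorbance at 405 nm read every 2 min gave initial rates. Km came from zero-inhibitor data. Ki (free enzyme) and K'i (enzyme–substrate complex) were fitted by non-linear models, and the mechanism was assigned by the lowest average percent residuals.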

Autotaxin [8] = biological target: T3, Autotaxin; test: Competitive-type inhibition of autotaxin-mediated FS3 hydrolysis by Michaelis-Menten analysis
Method in brief: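 ATX from ~10-fold concentrated serum-free conditioned medium of MDA-MB-435 cells. […] Buffer was 50 mM Tris pH 8.0 with salts and 30 µM charcoal-stripped BSA, 37 °C, fluorescence read every 2 min at ex 485/em 528. Initial rates were fitted to inhibition models, and the mechanism was assigned by lowest average percent residuals.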

Autotaxin [9] = biological target: T3, Autotaxin; test: Noncompetitive inhibition of autotaxin-mediated pNP-TMP hydrolysis by Michaelis-Menten analysis; method in brief: as §1

SMILES	inhibition [1]	inhibition [2]	Ki (Autotaxin [3]) [µM]	IC50 (Autotaxin [4]) [µM]	Ki (Autotaxin [5]) [µM]	IC50 (Autotaxin [6]) [µM]	Ki (Autotaxin [7]) [µM]	Ki (Autotaxin [8]) [µM]	Ki (Autotaxin [9]) [µM]
CCn1cc(C(=O)O)c(=O)c2cnc(N3CCN(C(=S)NC(=O)C4c5ccccc5Oc5ccccc54)CC3)nc21	inactive	inactive	–	–	–	–	–	–	–
O=C(O)c1cccc(NC(=O)c2ccc3c(c2)C(=O)N(c2ccc(/N=N/c4ccccc4)cc2)C3=O)c1	inactive	inactive	15.1	12.8	40.3	–	–	–	–
O=C(O)c1ccc(Oc2ccc(C(=O)c3ccc4c(c3)C(=O)N(c3cccc5ccccc35)C4=O)cc2)cc1	inactive	inactive	5.8	6.8	32.3	6.8	–	–	–
CCn1cc(C(=O)O)c(=O)c2cnc(N3CCN(C(=S)Nc4cc(Cl)cc(Cl)c4)CC3)nc21	inactive	inactive	–	–	–	1.2	6.5	1.9	6.5
O=C(O)c1ccc(CN2C(=O)c3ccc(C(=O)c4ccc5c(c4)C(=O)N(Cc4ccc(C(=O)O)cc4)C5=O)cc3C2=O)cc1	inactive	inactive	–	12.8	–	–	–	5	–
CCn1c(SCC(=O)Nc2ccc(C(=O)O)cc2)nc2nc3c(cc2c1=O)CCCC3	inactive	inactive	–	–	–	–	–	–	–
